Results taken from ChEMBL document CHEMBL2440018 (J Med Chem, 2013).
Activity calls are given as the source filed them. The rule behind the calls is not given here.

Tests used:
[1] = biological target: MMP-2/MMP-14 (Homo sapiens) (UniProt P50281+P08253); test: Selectivity ratio of Ki for human recombinant MMP-14 catalytic domain to Ki for human recombinant MMP-2
[2] = species on record: Homo sapiens; test: Selectivity ratio of Ki for human recombinant MMP-8 catalytic domain to Ki for human recombinant MMP-2
[3] = biological target: MMP-2/MMP-9 (Homo sapiens) (UniProt P08253+P14780); test: Selectivity ratio of Ki for human recombinant MMP-9 catalytic domain to Ki for human recombinant MMP-2
[4] = biological target: T1, Matrilysin (Homo sapiens) (UniProt P09237); test: Inhibition of human recombinant MMP-7 at 50 uM by fluorescence spectrophotometric analysis relative to control
T1 sequence (whole entry): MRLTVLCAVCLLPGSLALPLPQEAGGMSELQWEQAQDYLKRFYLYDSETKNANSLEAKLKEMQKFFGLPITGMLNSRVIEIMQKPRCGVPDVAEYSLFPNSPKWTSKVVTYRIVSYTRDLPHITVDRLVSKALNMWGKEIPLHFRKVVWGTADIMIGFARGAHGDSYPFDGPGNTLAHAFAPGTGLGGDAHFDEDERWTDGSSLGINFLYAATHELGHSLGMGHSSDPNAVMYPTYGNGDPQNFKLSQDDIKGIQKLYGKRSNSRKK

[5] = biological target: Stromelysin-1 (Homo sapiens) (UniProt P08254); test: Inhibition of human recombinant MMP-3 catalytic domain at 50 uM by fluorescence spectrophotometric analysis relative to control
[6] = biological target: T2, Interstitial collagenase (Homo sapiens) (UniProt P03956); test: Inhibition of human recombinant MMP-1 catalytic domain at 50 uM by fluorescence spectrophotometric analysis relative to control
T2 sequence (whole entry): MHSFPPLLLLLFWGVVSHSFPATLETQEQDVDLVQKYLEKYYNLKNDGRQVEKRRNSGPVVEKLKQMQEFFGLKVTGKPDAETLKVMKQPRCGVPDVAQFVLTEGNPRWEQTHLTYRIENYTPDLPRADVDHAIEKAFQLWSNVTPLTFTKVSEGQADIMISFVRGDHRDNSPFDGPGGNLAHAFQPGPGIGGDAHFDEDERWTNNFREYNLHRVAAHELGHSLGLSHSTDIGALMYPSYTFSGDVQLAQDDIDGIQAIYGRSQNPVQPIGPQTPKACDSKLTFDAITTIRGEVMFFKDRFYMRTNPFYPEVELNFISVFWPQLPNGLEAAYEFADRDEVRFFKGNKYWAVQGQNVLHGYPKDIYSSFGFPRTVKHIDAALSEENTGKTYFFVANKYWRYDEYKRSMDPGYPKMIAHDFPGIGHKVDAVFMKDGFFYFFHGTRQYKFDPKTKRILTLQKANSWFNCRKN

[7] = biological target: T3, Matrix metalloproteinase-14 (Homo sapiens, UniProt P50281); test: Inhibition of human recombinant MMP-14 catalytic domain using MOCAcPLGLA2pr(Dnp)AR-NH2 as substrate at 50 uM by fluorescence spectrophotometric analysis relative to control
[8] = biological target: T4, Matrix metalloproteinase-9 (Homo sapiens, UniProt P14780); test: Inhibition of human recombinant MMP-9 catalytic domain using MOCAcPLGLA2pr(Dnp)AR-NH2 as substrate at 50 uM by fluorescence spectrophotometric analysis relative to control
[9] = biological target: 72 kDa type IV collagenase (Homo sapiens, UniProt P08253); test: Inhibition of human recombinant MMP-2 using MOCAcPLGLA2pr(Dnp)AR-NH2 as substrate by fluorescence spectrophotometric analysis
[10] = system: Plasma; test: Metabolic stability in C57Bl/6J mouse plasma assessed as formation of ND-322 at 25 mg/kg, sc measured at 10 to 300 mins; type: ADME, organism-based; set-up: dose 25 mg/kg, route subcutaneous; conditions: in vivo
Procedure, shortened: (§1)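 Female C57Bl/6J mice (6–8 weeks, 16–19 g) received a single 100 µL sc dose equivalent to 25 mg/kg, in 10% DMSO/25% Tween 80/65% water or 80% propylene glycol/20% DMSO. Terminal heparinised vena cava blood gave plasma, and saline-perfused whole brain was taken; n = 3 per time point. Acetonitrile extracts with internal standard were run by UPLC/ESI-MRM against matrix calibration curves, linear 0.05–5 µM.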

[11] = system: Brain; test: Metabolic stability in C57Bl/6J mouse brain assessed as formation of ND-322 at 25 mg/kg, sc measured at 10 to 300 mins; type: ADME, organism-based; set-up: dose 25 mg/kg, route subcutaneous; conditions: in vivo; procedure, shortened: as §1
[12] = Ratio of AUC in brain to plasma in C57Bl/6J mouse at 25 mg/kg, sc; type: ADME, organism-based; set-up: dose 25 mg/kg, route subcutaneous; conditions: brain and plasma, read-out: Ratio AUC
[13] = system: Plasma; test: Elimination half life in C57Bl/6J mouse plasma at 25 mg/kg, sc; type: ADME, organism-based; set-up: dose 25 mg/kg, route subcutaneous; conditions: in vivo
Procedure, shortened: (§2)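 Mice were dosed sc once at 25 mg/kg; plasma and perfused brain (n = 3 per time point) were quantified by UPLC/ESI-MRM. AUC0-last came from the mean concentration-time curve by the trapezoidal rule, and AUC0-∞ = AUC0-last + Clast/k. α and β half-lives came from linear regression on the linear portion of the concentration-time data, with t1/2 = ln2/k.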

[14] = system: Brain; test: Elimination half life in C57Bl/6J mouse brain at 25 mg/kg, sc; type: ADME, organism-based; set-up: dose 25 mg/kg, route subcutaneous; conditions: in vivo; procedure, shortened: as §2
[15] = Primary phase half life in C57Bl/6J mouse plasma at 25 mg/kg, sc; type: ADME, organism-based; set-up: dose 25 mg/kg, route subcutaneous; conditions: read-out: alphat1/2; procedure, shortened: as §2
[16] = Primary phase half life in C57Bl/6J mouse brain at 25 mg/kg, sc; type: ADME, organism-based; set-up: dose 25 mg/kg, route subcutaneous; conditions: read-out: alphat1/2; procedure, shortened: as §2
[17] = system: Plasma; test: AUC (0 to infinity) in C57Bl/6J mouse plasma at 25 mg/kg, sc; type: ADME, organism-based; set-up: time infinity, dose 25 mg/kg, route subcutaneous; conditions: in vivo; procedure, shortened: as §2
[18] = system: Brain; test: AUC (0 to infinity) in C57Bl/6J mouse brain at 25 mg/kg, sc; type: ADME, organism-based; set-up: time infinity, dose 25 mg/kg, route subcutaneous; conditions: in vivo; procedure, shortened: as §2
[19] = system: Plasma; test: AUC (0 to last) in C57Bl/6J mouse plasma at 25 mg/kg, sc; type: ADME, organism-based; set-up: time 0 - last, dose 25 mg/kg, route subcutaneous; conditions: in vivo; procedure, shortened: as §2
[20] = system: Brain; test: AUC (0 to last) in C57Bl/6J mouse brain at 25 mg/kg, sc; type: ADME, organism-based; set-up: dose 25 mg/kg, route subcutaneous; conditions: in vivo; procedure, shortened: as §2
[21] = system: Brain; test: Drug uptake in C57Bl/6J mouse brain measured per mg of tissue at 25 mg/kg, sc measured at 5 hrs by reversed phase UPLC/ESI-MRM analysis; type: ADME, organism-based; set-up: dose 25 mg/kg, route subcutaneous; conditions: in vivo; procedure, shortened: as §1
[22] = Plasma concentration in C57Bl/6J mouse at 25 mg/kg, sc measured at 5 hrs by reversed phase UPLC/ESI-MRM analysis; type: ADME, organism-based; set-up: dose 25 mg/kg, route subcutaneous; procedure, shortened: as §1
[23] = system: Brain; test: Drug uptake in C57Bl/6J mouse brain at 25 mg/kg, sc measured at 10 mins by reversed phase UPLC/ESI-MRM analysis; type: ADME, organism-based; set-up: dose 25 mg/kg, route subcutaneous; conditions: in vivo; procedure, shortened: as §1
[24] = system: Plasma; test: Plasma concentration in C57Bl/6J mouse at 25 mg/kg, sc measured at 10 mins by reversed phase UPLC/ESI-MRM analysis; type: ADME, organism-based; set-up: dose 25 mg/kg, route subcutaneous; conditions: in vivo; procedure, shortened: as §1
[25] = system: Liver; test: Half life in rat liver S9 fraction at 10 uM by reversed-phase UPLC/ESI-MRM analysis; type: ADME, subcellular; conditions: s9, 10 µM
Procedure, shortened: (§3)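 Male rat liver S9 (1.0 mg) with 0.5 mM NADPH and 10 µM compound (both final) in 50 mM potassium phosphate, pH 7.4, at 37 °C, sampled over time. Aliquots were stopped with acetonitrile containing internal standard, and the supernatant was run by UPLC/ESI-MRM. Half-lives used first-order kinetics on peak-area ratios to internal standard.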

[26] = biological target: Neutrophil collagenase (Homo sapiens, UniProt P22894); test: Inhibition of human recombinant MMP-8 catalytic domain using […] as substrate by fluorescence spectrophotometric analysis
[27] = biological target: T3, Matrix metalloproteinase-14; test: Inhibition of human recombinant MMP-14 catalytic domain using MOCAcPLGLA2pr(Dnp)AR-NH2 as substrate by fluorescence spectrophotometric analysis
[28] = biological target: T4, Matrix metalloproteinase-9; test: Inhibition of human recombinant MMP-9 catalytic domain using MOCAcPLGLA2pr(Dnp)AR-NH2 as substrate by fluorescence spectrophotometric analysis
[29] = system: Liver; test: Elimination half life in rat liver S9 fraction at 10 uM by reversed-phase UPLC/ESI-MRM analysis; type: ADME, subcellular; conditions: s9, 10 µM; procedure, shortened: as §3
[30] = system: Liver; test: Primary phase half life in rat liver S9 fraction at 10 uM by reversed-phase UPLC/ESI-MRM analysis; type: ADME, subcellular; conditions: s9, 10 µM; procedure, shortened: as §3
[31] = system: Liver; test: Metabolic stability in rat liver S9 fraction assessed as formation of 4-(4-(thiiran-2-ylmethylsulfonyl)phenoxy)phenol after 5 mins by reversed-phase LC/MS analysis; type: ADME, subcellular; conditions: s9, 5 min
Procedure, shortened: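 Male rat liver S9 (1.0 mg) incubated with 10 μM compound (final) and 0.5 mM NADPH (final) in 50 mM potassium phosphate, pH 7.4, 37 °C. Aliquots taken at several time points. Reactions quenched with one volume acetonitrile containing internal standard, centrifuged, supernatant run on reversed-phase UPLC/ESI-MRM. Quantified by peak area ratio to internal standard.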

72 kDa type IV collagenase, sequence (P08253 whole entry): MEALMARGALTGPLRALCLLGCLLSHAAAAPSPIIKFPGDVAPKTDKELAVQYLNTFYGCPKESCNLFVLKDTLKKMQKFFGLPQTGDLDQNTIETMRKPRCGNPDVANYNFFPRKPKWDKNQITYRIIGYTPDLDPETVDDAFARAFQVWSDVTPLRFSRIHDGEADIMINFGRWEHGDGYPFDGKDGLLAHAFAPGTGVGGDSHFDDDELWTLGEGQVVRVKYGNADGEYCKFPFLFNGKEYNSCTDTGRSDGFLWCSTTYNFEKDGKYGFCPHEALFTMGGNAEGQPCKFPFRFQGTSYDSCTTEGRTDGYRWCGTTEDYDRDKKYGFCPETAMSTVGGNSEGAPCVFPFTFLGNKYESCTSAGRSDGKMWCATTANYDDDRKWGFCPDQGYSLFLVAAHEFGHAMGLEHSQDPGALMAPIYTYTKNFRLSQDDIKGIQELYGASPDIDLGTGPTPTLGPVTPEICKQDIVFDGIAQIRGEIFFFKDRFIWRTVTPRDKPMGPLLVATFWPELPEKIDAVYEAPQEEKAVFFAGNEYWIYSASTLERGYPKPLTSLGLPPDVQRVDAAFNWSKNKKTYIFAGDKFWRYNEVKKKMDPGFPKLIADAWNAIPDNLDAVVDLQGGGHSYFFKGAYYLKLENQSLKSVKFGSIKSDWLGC
T4 sequence (P14780 whole entry, the tested form may be a part): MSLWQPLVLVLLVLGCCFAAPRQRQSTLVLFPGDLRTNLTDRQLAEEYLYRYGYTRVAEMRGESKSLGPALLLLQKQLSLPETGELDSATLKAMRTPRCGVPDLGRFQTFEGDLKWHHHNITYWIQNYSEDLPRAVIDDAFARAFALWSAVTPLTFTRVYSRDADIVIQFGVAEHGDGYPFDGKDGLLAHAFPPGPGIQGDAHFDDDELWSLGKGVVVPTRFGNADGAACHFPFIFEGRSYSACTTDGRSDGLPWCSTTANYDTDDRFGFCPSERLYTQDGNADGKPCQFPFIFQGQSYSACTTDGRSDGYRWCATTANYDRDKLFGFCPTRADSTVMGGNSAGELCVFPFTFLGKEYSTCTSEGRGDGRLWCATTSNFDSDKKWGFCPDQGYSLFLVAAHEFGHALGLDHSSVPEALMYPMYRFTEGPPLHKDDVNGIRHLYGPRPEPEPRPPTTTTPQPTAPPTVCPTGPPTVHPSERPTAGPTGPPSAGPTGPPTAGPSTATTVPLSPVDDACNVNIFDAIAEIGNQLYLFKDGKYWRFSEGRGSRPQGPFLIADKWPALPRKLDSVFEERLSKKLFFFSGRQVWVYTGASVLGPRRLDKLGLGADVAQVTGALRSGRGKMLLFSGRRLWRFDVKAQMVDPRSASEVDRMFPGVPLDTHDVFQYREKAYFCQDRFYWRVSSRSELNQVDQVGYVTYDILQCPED
Neutrophil collagenase, sequence (P22894 whole entry, the tested form may be a part): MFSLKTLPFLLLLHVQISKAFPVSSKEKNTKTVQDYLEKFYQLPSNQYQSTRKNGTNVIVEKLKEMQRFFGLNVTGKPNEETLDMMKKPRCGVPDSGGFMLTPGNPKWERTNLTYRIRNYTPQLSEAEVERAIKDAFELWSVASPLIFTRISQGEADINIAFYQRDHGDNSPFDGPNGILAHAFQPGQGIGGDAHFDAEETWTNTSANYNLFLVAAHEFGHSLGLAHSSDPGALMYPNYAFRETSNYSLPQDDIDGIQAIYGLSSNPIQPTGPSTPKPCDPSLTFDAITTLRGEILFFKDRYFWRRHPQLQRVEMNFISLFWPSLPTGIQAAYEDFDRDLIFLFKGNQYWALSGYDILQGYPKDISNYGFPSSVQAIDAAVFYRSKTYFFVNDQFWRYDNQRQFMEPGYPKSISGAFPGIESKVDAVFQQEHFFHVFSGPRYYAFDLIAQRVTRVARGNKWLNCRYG

SMILES	Ratio Ki [1]	Ratio Ki [2]	Ratio Ki [3]	inhibition [4]	inhibition [5]	inhibition [6]	Ki [9] [µM]	Ki [27] [µM]	Ki [28] [µM]	also measured
CC(C)NC(=O)Oc1ccc(Oc2ccc(S(=O)(=O)CC3CS3)cc2)cc1 (stereo not given)	20	20	20	inactive	3%	inactive	0.69	–	–	inhibition [7]: 30%; inhibition [8]: 22%
CCNC(=O)Nc1ccc(Oc2ccc(S(=O)(=O)CC3CS3)cc2)cc1 (stereo not given)	20	20	20	7%	inactive	inactive	0.44	–	–	Stability [10]: Stable; Stability [11]: Stable; Kp [12]: 0.0738; beta t1/2 [13]: 61.9 min; beta t1/2 [14]: 204 min; half-life [15]: 8.38 min; half-life [16]: 18.2 min; AUC [17]: 187 µM·min; AUC [18]: 13.8 pmol·min/mg; AUClast [19]: 181 µM·min; AUClast [20]: 9.86 pmol·min/mg; Drug uptake [21]: 0.0133 pmol; concentration at 5 h [22]: 70.4 nM; Drug uptake [23]: Active; Drug uptake [24]: Active; t1/2 [25]: 40.7 min; Ki [26]: 17 µM; inhibition [7]: 17%; inhibition [8]: 28%
CNC(=O)Oc1ccc(Oc2ccc(S(=O)(=O)CC3CS3)cc2)cc1 (stereo not given)	20	20	20	6%	30%	8%	0.39	12	10	–
CNC(=O)Nc1ccc(Oc2ccc(S(=O)(=O)CC3CS3)cc2)cc1 (stereo not given)	20	20	20	8%	21%	inactive	0.24	19	9.9	–
O=S(=O)(CC1CS1)c1ccc(Oc2ccc(O)cc2)cc1 (stereo not given)	–	–	–	–	–	–	–	–	–	t1/2 [25]: 23.5 min
Nc1ccc(Oc2ccc(S(=O)(=O)CC3CS3)cc2)cc1 (stereo not given)	–	–	–	–	–	–	–	–	–	beta t1/2 [29]: 59 min; alphat1/2 [30]: 14 min
CCOC(=O)Oc1ccc(Oc2ccc(S(=O)(=O)CC3CS3)cc2)cc1 (stereo not given)	–	–	2	9%	39%	inactive	0.23	2.7	–	Stability [31]: Unstable
CC(C)OC(=O)Oc1ccc(Oc2ccc(S(=O)(=O)CC3CS3)cc2)cc1 (stereo not given)	–	–	2	13%	9%	inactive	0.48	3	1.3	–
